Active and inactive are the calls of the source. No cut-off for these calls is given here.
Columns and labels:
[1] = test system: Human immunodeficiency virus 1; experiment: Antiviral activity against 0.1 MOI HIV1 3B infected in human TZM-b1 cells assessed as inhibition of viral replication at 6 uM after 24 hrs by luciferase assay; type: functional; conditions: Human immunodeficiency virus 1, 3B, TZM-b1, 24 h
Method in brief: (§1)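 TZM-bl cells in phenol red-free RPMI 1640 were infected with HIV-1 IIIB (MOI 0.1) at the time of adding drug at various concentrations, and drug and virus stayed together for 24 h. Lysate luciferase was measured with uninfected background subtracted, in quintuple wells. Inhibition was the mean signal relative to drug-free infected cells.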

[2] = test system: CCRF-CEM; experiment: Drug metabolism in human CEM cells assessed as radioactive stavudine monophosphate accumulation at 2 uM assessed per 10^6 cells; type: ADME, cell-based; conditions: TDE = time-dependent effect
Method in brief: (§2)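 CEM cells (2 x 10^7/ml) in RPMI 1640 with 10% dialyzed FBS were incubated at 37°C with 2 µM [3H]analog (75 mCi/mmol) and harvested at 2, 4, 8, 12, 16 and 24 h. Cells were washed in ice-cold PBS with 20 µM dipyridamole and extracted with 15% TCA. Neutralized extracts were separated on a Partisil SAX column with an H2O to 300 mM potassium phosphate gradient and radiometric detection, reported as pmol/10^6 cells, mean ± SD of three experiments.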

[3] = test system: Human immunodeficiency virus 1; experiment: Antiviral activity against 0.1 MOI HIV1 3B infected in human TZM-b1 cells assessed as inhibition of viral replication after 24 hrs by luciferase assay; type: functional, organism-based; method in brief: as §1
[4] = test system: CCRF-CEM; experiment: Drug metabolism in human CEM cells assessed as radioactive stavudine triphosphate accumulation at 2 uM assessed per 10^6 cells; type: ADME, cell-based; conditions: TDE = time-dependent effect; method in brief: as §2
[5] = test system: Human immunodeficiency virus 1; experiment: Antiviral activity against 0.1 MOI HIV1 3B in 24 hrs pretreated human TZM-b1 cells infected 0 hr post drug removal assessed as inhibition of viral replication at 5 uM measured 24 hrs postinfection by luciferase assay; type: functional; conditions: Human immunodeficiency virus 1, 3B
Method in brief: (§3)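 TZM-bl cells were plated in phenol red-free RPMI 1640, allowed to adhere 15–18 h at 37°C, then exposed to a range of drug concentrations for 24 h. Medium was changed to remove extracellular drug, and cells were infected with HIV-1 IIIB (MOI 0.1) at 0, 24 or 48 h after removal. Luciferase was read 24 h post-infection with uninfected-cell background subtracted, in quintuple wells, and expressed relative to no-drug wells.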

[6] = test system: Human immunodeficiency virus 1; experiment: Antiviral activity against 0.1 MOI HIV1 3B in 24 hrs pretreated human TZM-b1 cells infected 0 hr post drug removal assessed as inhibition of viral replication at 6 uM measured 24 hrs postinfection by luciferase assay; type: functional; conditions: Human immunodeficiency virus 1, 3B; method in brief: as §3
[7] = test system: RKO; experiment: (§4) Drug metabolism in doxycyclin-induced Tet-On gene expressing human RKO cells producing thymidylate kinase assessed as increase in radioactive 2', 3'-didehydro-3'-deoxy-4'-ethynylthymidine triphosphate accumulation at 2 uM after 16 hrs assessed per 10^6 cells by HPLC analysis relative to control; type: ADME, cell-based
Method in brief: (§5)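 TMPK Tet-On RKO cells were seeded at 5 x 10^5 per dish with doxycycline at 0, 50 or 3,000 ng/ml for 48 or 72 h, then pulsed for 16 h with 2 µM [5'-3H]4'-Ed4T (478 mCi/mmol). After a cold PBS wash containing 20 µM dipyridamole, cells were extracted with 15% TCA and neutralized with trioctylamine/trichlorotrifluoroethane. Metabolites were quantified by radio-HPLC as pmol/10^6 cells, n=3.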

[8] = test system: CCRF-CEM; experiment: Drug metabolism in human CEM cells assessed as radioactive 2', 3'-didehydro-3'-deoxy-4'-ethynylthymidine triphosphate accumulation after 12 hrs assessed per 10^6 cells; type: ADME, cell-based; method in brief: as §2
[9] = test system: Human immunodeficiency virus 1; experiment: Antiviral activity against 0.1 MOI HIV1 3B in 24 hrs pretreated human TZM-b1 cells infected 24 hrs post drug removal assessed as inhibition of viral replication at 1 to 6 uM measured 24 hrs postinfection by luciferase assay
[10] = test system: Human immunodeficiency virus 1; experiment: Antiviral activity against 0.1 MOI HIV1 3B in 24 hrs pretreated human TZM-b1 cells infected 0 hr post drug removal assessed as inhibition of viral replication at 1 uM measured 24 hrs postinfection by luciferase assay; type: functional; conditions: Human immunodeficiency virus 1, 3B; method in brief: as §3
[11] = test system: RKO; experiment: Drug metabolism in doxycyclin-induced Tet-On gene expressing human RKO cells producing thymidylate kinase assessed as radioactive 2', 3'-didehydro-3'-deoxy-4'-ethynylthymidine diphosphate accumulation after 16 hrs assessed per 10^6 cells by HPLC analysis; type: ADME, cell-based; method in brief: as §5
[12] = test system: CCRF-CEM; experiment: Stability in human CEM cells assessed as intracellular radioactive triphosphate metabolite accumulation at 2 uM incubated for 24 hrs measured after 24 hrs of compound removal assessed per 10^6 cells; type: ADME, cell-based
Method in brief: (§6)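 CEM cells were loaded with 2 µM [3H]analog (75 mCi/mmol) for 24 h, washed, and resuspended in drug-free medium. Intracellular metabolites were then measured by SAX-HPLC with radiometric detection at 0, 2, 4, 8, 12 and 24 h after removal. Values are pmol/10^6 cells, mean ± SD of three experiments.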

[13] = test system: CCRF-CEM; experiment: Stability in human CEM cells assessed as intracellular radioactive phosphorylated metabolite accumulation at 2 uM incubated for 24 hrs measured after 8 hrs of compound removal assessed per 10^6 cells; type: ADME, cell-based; method in brief: as §6
[14] = test system: CCRF-CEM; experiment: Drug metabolism in human CEM cells assessed as radioactive 2', 3'-didehydro-3'-deoxy-4'-ethynylthymidine monophosphate accumulation after 12 hrs assessed per 10^6 cells; type: ADME, cell-based; method in brief: as §2
[15] = test system: CCRF-CEM; experiment: Drug metabolism in human CEM cells assessed as radioactive stavudine diphosphate accumulation at 2 uM assessed per 10^6 cells; type: ADME, cell-based; conditions: TDE = time-dependent effect; method in brief: as §2
[16] = test system: CCRF-CEM; experiment: Drug metabolism in human CEM cells assessed as radioactive 2', 3'-didehydro-3'-deoxy-4'-ethynylthymidine diphosphate accumulation after 12 hrs assessed per 10^6 cells; type: ADME, cell-based
Method in brief: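 For the dose series, CEM cells took up [3H]4'-Ed4T at 0.2/0.25, 0.5, 1 and 2 µM (150 mCi/mmol) for 12 h. TCA extracts were neutralized and the mono-, di- and triphosphates resolved by SAX-HPLC with radioactivity detection. Values are pmol/10^6 cells, mean ± SD, three independent experiments.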

[17] = test system: Human immunodeficiency virus 1; experiment: Antiviral activity against 0.1 MOI HIV1 3B in 24 hrs pretreated human TZM-b1 cells infected 0 hr post drug removal assessed as inhibition of viral replication at 2 uM measured 24 hrs postinfection by luciferase assay; type: functional; conditions: Human immunodeficiency virus 1, 3B; method in brief: as §3
[18] = test system: Human immunodeficiency virus 1; experiment: Antiviral activity against 0.1 MOI HIV1 3B infected in human TZM-b1 cells assessed as inhibition of viral replication at 2 uM after 24 hrs by luciferase assay; type: functional; conditions: Human immunodeficiency virus 1, 3B, TZM-b1, 24 h; method in brief: as §1
[19] = test system: Human immunodeficiency virus 1; experiment: Antiviral activity against 0.1 MOI HIV1 3B in 24 hrs pretreated human TZM-b1 cells infected 0 hr post drug removal assessed as inhibition of viral replication at 3 uM measured 24 hrs postinfection by luciferase assay; type: functional; conditions: Human immunodeficiency virus 1, 3B; method in brief: as §3
[20] = test system: Human immunodeficiency virus 1; experiment: Antiviral activity against 0.1 MOI HIV1 3B in 24 hrs pretreated human TZM-b1 cells infected 0 hr post drug removal assessed as inhibition of viral replication at 4 uM measured 24 hrs postinfection by luciferase assay; type: functional; conditions: Human immunodeficiency virus 1, 3B; method in brief: as §3
[21] = test system: CCRF-CEM; experiment: Drug metabolism in human CEM cells assessed as radioactive 2', 3'-didehydro-3'-deoxy-4'-ethynylthymidine triphosphate accumulation at 2 uM assessed per 10^6 cells; type: ADME, cell-based; conditions: TDE = time-dependent effect; method in brief: as §2
[22] = test system: CCRF-CEM; experiment: Drug metabolism in human CEM cells assessed as radioactive zidovudine triphosphate accumulation at 2 uM assessed per 10^6 cells; type: ADME, cell-based; conditions: TDE = time-dependent effect; method in brief: as §2
[23] = test system: RKO; experiment: as §4, with “3-phosphoglycerate” for “thymidylate”; type: ADME, cell-based
Method in brief: (§7)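 Tet-On PGK RKO cells (5 x 10^5 per dish) were induced with doxycycline at 0, 50 or 100 ng/ml for 48 or 72 h, then given 2 µM [5'-3H]4'-Ed4T (478 mCi/mmol) for 16 h. Cells were washed in cold PBS with 20 µM dipyridamole and extracted with 15% TCA. Neutralized extracts went through SAX-HPLC with radiometric detection, expressed as pmol/10^6 cells, mean of three experiments.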

[24] = test system: Human immunodeficiency virus 1; experiment: Antiviral activity against 0.1 MOI HIV1 3B in 24 hrs pretreated human TZM-b1 cells infected 24 hrs post drug removal assessed as inhibition of viral replication at 1 uM measured 24 hrs postinfection by luciferase assay; type: functional; conditions: Human immunodeficiency virus 1, 3B; method in brief: as §3
[25] = test system: CCRF-CEM; experiment: Drug metabolism in human CEM cells assessed as radioactive 2', 3'-didehydro-3'-deoxy-4'-ethynylthymidine monophosphate accumulation at 2 uM assessed per 10^6 cells; type: ADME, cell-based; conditions: TDE = time-dependent effect; method in brief: as §2
[26] = test system: CCRF-CEM; experiment: Drug metabolism in human CEM cells assessed as radioactive 2', 3'-didehydro-3'-deoxy-4'-ethynylthymidine diphosphate accumulation at 2 uM assessed per 10^6 cells; type: ADME, cell-based; conditions: TDE = time-dependent effect; method in brief: as §2
[27] = test system: CCRF-CEM; experiment: Drug metabolism in human CEM cells assessed as radioactive zidovudine monophosphate accumulation at 2 uM assessed per 10^6 cells; type: ADME, cell-based; conditions: TDE = time-dependent effect; method in brief: as §2
[28] = test system: RKO; experiment: Drug metabolism in doxycyclin-induced Tet-On gene expressing human RKO cells producing thymidylate kinase assessed as increase in radioactive 2', 3'-didehydro-3'-deoxy-4'-ethynylthymidine diphosphate accumulation at 2 uM after 16 hrs assessed per 10^6 cells by HPLC analysis relative to control; type: ADME, cell-based; method in brief: as §5
[29] = test system: RKO; experiment: Drug metabolism in doxycyclin-induced Tet-On gene expressing human RKO cells producing 3-phosphoglycerate kinase assessed as radioactive 2', 3'-didehydro-3'-deoxy-4'-ethynylthymidine triphosphate accumulation after 16 hrs assessed per 10^6 cells by HPLC analysis; type: ADME, cell-based; method in brief: as §7
[30] = test system: CCRF-CEM; experiment: Drug metabolism in human CEM cells assessed as radioactive zidovudine diphosphate accumulation at 2 uM assessed per 10^6 cells; type: ADME, cell-based; conditions: TDE = time-dependent effect; method in brief: as §2

Activity [2]: tde | Activity [4]: tde | fold change (FC) [7]: 3 | Activity [8]: Dose-dependent effect | Activity [11]: Dose-dependent effect | Stability [12]: 0.2 pmol | Stability [13]: 1.07 pmol | Activity [14]: Dose-dependent effect | Activity [15]: tde | Activity [16]: Dose-dependent effect | Activity [21]: tde | Activity [22]: tde | fold change (FC) [23]: 2.3 | Activity [25]: tde | Activity [26]: tde | Activity [27]: tde | fold change (FC) [28]: 3 | Activity [29]: Dose-dependent effect | Activity [30]: tde
Compound: C#C[C@@]1(CO)C=C[C@H](n2cc(C)c(=O)[nH]c2=O)O1 [CENSAVUDINE]
inhibition at 6 µM [1]: 50% | inhibition [3]: Dose-dependent effect | inhibition at 5 µM [5]: 50% | inhibition at 6 µM [6]: 50% | inhibition [9]: Active | inhibition at 1 µM [10]: 50% | inhibition at 2 µM [17]: 50% | inhibition at 2 µM [18]: 50% | inhibition at 3 µM [19]: 50% | inhibition at 4 µM [20]: 50% | inhibition at 1 µM [24]: > 50%

— ChEMBL document CHEMBL1137646, “Intracellular metabolism and persistence of the anti-human immunodeficiency virus activity of 2',3'-didehydro-3'-deoxy-4'-ethynylthymidine, a novel thymidine analog” (Antimicrob Agents Chemother, 2007)
